Screening results from PubChem.
Hck-Nef inh – inhibitors of human Hck kinase activated by Nef; inhibition, % at 20 µM; hit rate 0.68% among 220,000; P08631; Recombinant Hck-YEEI plus Nef, Z-Lyte FRET kinase assay;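 active means Hck-Nef kinase inhibition above about 50%, limit read from the data; inactive means inhibition below that limit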
Target sequence (P08631 whole entry, looked up): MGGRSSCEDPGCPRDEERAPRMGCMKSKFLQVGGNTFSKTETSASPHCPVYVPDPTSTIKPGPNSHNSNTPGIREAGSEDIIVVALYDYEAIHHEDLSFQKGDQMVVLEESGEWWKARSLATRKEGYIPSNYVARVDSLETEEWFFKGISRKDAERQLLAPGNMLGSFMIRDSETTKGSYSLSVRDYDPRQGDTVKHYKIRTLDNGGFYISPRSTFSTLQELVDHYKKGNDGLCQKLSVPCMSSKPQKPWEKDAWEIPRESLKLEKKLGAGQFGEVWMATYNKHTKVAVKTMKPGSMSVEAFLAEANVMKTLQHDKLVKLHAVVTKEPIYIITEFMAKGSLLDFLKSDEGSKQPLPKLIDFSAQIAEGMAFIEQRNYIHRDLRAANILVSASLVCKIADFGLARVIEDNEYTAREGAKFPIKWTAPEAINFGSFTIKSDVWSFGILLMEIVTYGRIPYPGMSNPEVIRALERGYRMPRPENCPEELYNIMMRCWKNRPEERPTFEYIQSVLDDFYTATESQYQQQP
eIF4E 4G PPI – eIF4E/eIF4G interaction inhibition in translation initiation; AID 782; hit rate 0.37% among 220,000; P63073+Q04637; inhibition, % at 21.7 µM; TR-FRET eIF4E-eIF4GI(517-606) binding, 2 h;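 active means inhibition above about 30%, limit read from the data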
PERK inh – human PERK inhibition, primary cell-based screen; hit rate 0.17% among 220,000; inhibition, % at 5.6 µM; CHO PERK-DD fusion, SEAP luminescence translation reporter;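 active means inhibition above the mean inhibition of all tested compounds plus 3 SD, set separately per screening campaign, cut at about 2.9% in these data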;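 further: PERK kinase domain activated by AP20187 dimerizer at 100 nM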
14-3-3 Bad inh – disrupts binding of bovine 14-3-3 zeta to phospho-Bad peptide; TR-FRET 14-3-3zeta/Dy647-pBad peptide displacement, 1 h; inhibition, % at 21.7 µM; hit rate 0.71% among 220,000; AID 781;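 active means inhibition above about 70%, limit read from the data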
Calb biofilm kill – mixture kills Candida albicans biofilm cells; C. albicans biofilm persisters + clotrimazole, fluorescence viability; primary screen in compound mixtures of four per well; inhibition, % at 7.6 µM; hit rate 0.02% among 120,000; AID 1242;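 active means inhibition above 30.3% in the primary screen of four-compound pools, then above 30% when the compound was retested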;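 further: compounds exposed to preformed 24 h biofilms for 48 h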
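Test system: C. albicans biofilms. Buffer or medium: RPMI/MOPS medium, pH 7.0. Timing: 48 h compound exposure at 37 °C. Technique: Alamar Blue fluorescence. Evaluation: percent inhibition of biofilm viability.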
p97 ATPase inh – human p97 ATPase inhibition; P55072; recombinant p97 ATPase, Kinase-Glo ATP luminescence, 3 h; inhibition, % at 8 µM; hit rate 0.42% among 220,000; AID 1481; in the data active means inhibition above about 15%
Each line names hits and unclear results; the compound was inactive in the other large screens; [ ] = remark or other dose. An excerpt weighted towards active compounds, which were near 2.2% of everything screened.

O=C(COc1ccc(-c2ccccc2)cc1)NNC(=O)NC1CCCCC1	none
O=C(CNc1ccccc1)N/N=C/c1cc([N+](=O)[O-])ccc1N1CCCC1	none (no result: Calb biofilm kill)
O=C(Nc1ccccc1-c1nc2ccccc2[nH]1)c1sc2ccccc2c1Cl	none
O=c1c([N+](=O)[O-])cc(C(F)(F)F)cn1Cc1c(Cl)cccc1Cl	PERK inh 3.3 (no result: Calb biofilm kill)
COc1ccc(CNC(=O)c2ccc(=O)oc2)cc1OC	Hck-Nef inh 57 (not shown: Calb biofilm kill)
Cc1ccc(NC(=O)CN2C(=O)S/C(=C\c3ccc(-c4cccc(C(=O)O)c4C)o3)C2=O)cc1	none (no result: Calb biofilm kill)
Cc1nc2ccc(Cl)cc2c(-c2ccccc2F)c1CC(=O)O	none
CCCn1c(=N)c(C(=O)NCC2CCCO2)cc2c(=O)n3cccc(C)c3nc21 (stereo not drawn)	Hck-Nef inh 191.8 (not shown: Calb biofilm kill)
Cc1ccc(Cl)c(OCCCN(C)Cc2ccccc2)c1	14-3-3 Bad inh 72
COc1ccccc1N1CCN(Cc2cc(Br)c(O)c3ncccc23)CC1	none (no result: Calb biofilm kill)
CCOc1ccc(N=CC2=C(O)CC(c3ccco3)CC2=O)cc1 (stereo not drawn)	none
O=c1[nH]c(CSc2nc(-c3ccccc3)cs2)nc2ccccc12	none
COC(=O)Cc1[nH]n(-c2nc3ccccc3s2)c(=O)c1C(C)=Nc1ccc(C)cc1	none
Nc1cc(N)c(OCC(F)(F)F)cc1OCC(F)(F)F	p97 ATPase inh 19 (no result: Calb biofilm kill)
COc1ccc(C(=O)NC(=O)COC(=O)c2ccc3ncsc3c2)cc1	14-3-3 Bad inh 78
CC(=O)c1c(-c2ccc(C)cc2)nc2c3ccccc3ccn12	none
CC(C)CC(NC(N)=O)C(=O)NCCc1ccc(Cl)cc1 (stereo not drawn)	none
Cc1ccc(/C=N/n2cnc3sc(C)c(C)c3c2=O)o1	none
Cc1ccnc(NS(=O)(=O)c2cc(C(F)(F)F)ccc2Cl)c1	PERK inh 3.4
C#CCOCCOCCOCCNc1nc(N2CCN(C(=O)Cn3cc(CCCN=C(N)N)nn3)CC2)nc(N2CCN(C(=O)[C@H]([C@@H](C)CC)n3cc(CCCN=C(N)N)nn3)CC2)n1	14-3-3 Bad inh 86
Cc1ccc(NC(=O)Cn2nc(-c3ccccc3)nc2-c2ccccc2)c(C)c1	none
O=S(=O)(Nc1nc(-c2sccc2Cl)cs1)c1cc(Cl)ccc1Cl	14-3-3 Bad inh 87.5 (no result: Calb biofilm kill)
CCCCNC(=O)CCCn1c(=S)[nH]c2cc3c(cc2c1=O)OCO3	p97 ATPase inh 17 (no result: Calb biofilm kill)
CCOc1cc(N2CCOCC2)c(OCC)cc1NS(=O)(=O)c1ccc(Cl)s1	14-3-3 Bad inh 83 (no result: Calb biofilm kill)
CN(C)c1oc(-c2ccccc2Cl)nc1P(=O)(c1ccccc1)c1ccccc1	none (no result: Calb biofilm kill)
Cc1ccc(NC(=O)C(=Cc2ccc(C(=O)O)cc2)C(=O)Nc2ccc(C)cc2C)c(C)c1	none
COc1cc(CNCc2ccncc2)cc(Br)c1OCc1ccccc1F	14-3-3 Bad inh 83.0 (no result: Calb biofilm kill)
Cn1c2c(c(=O)n(C)c1=O)C(C(F)(F)F)(C(F)(F)F)N=C(CCC1CCCCC1)N2	none
CN(C)CCOc1ccccc1-c1ccccc1	14-3-3 Bad inh 72.0 (no result: Calb biofilm kill)
COc1ccc(OC)c(NC(=O)Nc2nnc(N3CCCCC3C)s2)c1 (stereo not drawn)	none
Oc1ccccc1-c1cc(C(F)(F)C(F)F)nc(-c2ccccc2)n1	PERK inh 3.0 (no result: Calb biofilm kill)
O=C(O)CN(c1ccccc1)S(=O)(=O)c1cc(C(F)(F)F)cc(C(F)(F)F)c1	none
O=[N+]([O-])c1ccc(C2=Nn3cnnc3SC2)cc1	eIF4E 4G PPI 62
COc1ccc(CCNC(=O)/C(C#N)=C2\N=C(NC(=O)c3ccco3)c3ccccc32)cc1	none
COc1cc2cc(C(c3nnnn3C3CCCC3)N(C)C3CCCCC3)c(=O)[nH]c2cc1OC (stereo not drawn)	eIF4E 4G PPI 30.5 (no result: Calb biofilm kill)
CCOc1cc(C2NC(=S)NC(C)=C2C(=O)Nc2ccc(OC)cc2)ccc1O (stereo not drawn)	PERK inh 3.4
c1ccc(Nc2ncnc3c2oc2ccccc23)cc1	14-3-3 Bad inh 71 (no result: Calb biofilm kill)
Cc1[nH]ncc1-c1ccccc1Cl	none
c1ccc(-c2nc(NCc3ccco3)c3oc4ccccc4c3n2)cc1	14-3-3 Bad inh 72.6 (no result: Calb biofilm kill)
CCCCCCc1cc2cc(S(=O)(=O)c3ccc(Cl)cc3)c(=O)oc2cc1O	Hck-Nef inh 109.5
Cn1cc(S(=O)(=O)Nc2ccc3c(c2)OCCO3)cn1	14-3-3 Bad inh 89.0
O=C(CN1CCCCCC1)Nc1ccc(F)c(F)c1	14-3-3 Bad inh 71.6
O=C(Oc1cc2oc(=O)c3c(c2cc1Cl)CCCC3)c1cccs1	Hck-Nef inh 78
CCN1C(=O)/C(=C2/Sc3ccccc3N2CC)S/C1=N\c1ncn[nH]1	Hck-Nef inh 52.5
Cc1cccc2nc(-c3ccccc3)nc(N[C@@H](CO)c3ccccc3)c12	14-3-3 Bad inh 76[fluorescence artefact?]
O=C(Nc1ccc(Br)cc1Cl)NC1CC1	none
COCCNC(=O)c1onc(CSc2cc(C)ccc2C)c1C(=O)O	14-3-3 Bad inh 78 (no result: Calb biofilm kill)
COc1cccc(NC(=O)COc2ccc(N3CC(C(=O)NCC(C)C)CC3=O)cc2)c1 (stereo not drawn)	eIF4E 4G PPI 72 (no result: Calb biofilm kill)
CCC(=O)NNc1nc2c(F)cc(F)cc2s1	p97 ATPase inh 15.7
CC(=O)Nc1ccc(S(=O)(=O)Nc2nc3cc4c(cc3nc2Cl)OCCO4)cc1	Hck-Nef inh 89
Cc1cc2nc(C3CCCN(C(=O)NCc4ccccc4)C3)[nH]c2cc1C (stereo not drawn)	14-3-3 Bad inh 76 (no result: Calb biofilm kill)
Cc1[nH]c2c(C)cccc2c1CC(=O)O	14-3-3 Bad inh 86
CN(C(=O)C1CCCO1)c1nnc(-c2cnccn2)s1 (stereo not drawn)	none (no result: Calb biofilm kill)
CSc1nccc(Oc2ccc(C#N)cc2)n1	none
Cc1cc(C)c2c(N)c(C(=O)c3ccc(Cl)cc3)sc2n1	none
COc1ccccc1NC(=O)C1=C(C)NC(SCC(=O)Nc2ccc(C(=O)O)cc2)=C(C#N)C1c1cccs1 (stereo not drawn)	none
Cc1ccc(NC(=O)C(=O)NCCCN2CCOCC2)c(C)c1	none
CCCc1nn(C)c2c(=O)[nH]c(-c3cc(S(=O)(=O)Nc4ccc(NC(C)=O)cc4)ccc3OCC)nc12	none
CN1C(=O)C(CC(=O)NCCc2ccccc2)N(NC(=O)c2ccc(Cl)cc2)C1=S (stereo not drawn)	none
CN(C)C(=O)c1cn(-c2ccc(Cl)cc2)c(=O)c2ccccc12	none
Cc1ccc(S(=O)(=O)Nc2cc(C)c(O)cc2C)cc1	none
O=C(Nc1ccc(OC(F)(F)F)cc1)C1CCCN(S(=O)(=O)c2cccnc2)C1 (stereo not drawn)	14-3-3 Bad inh 82.2 (no result: Calb biofilm kill)
COCCNC(=O)c1onc(CSc2cccc(Cl)c2)c1C(=O)O	none (no result: Calb biofilm kill)
COc1cc(/C=c2\sc3n(c2=O)CCCN=3)ccc1O	none (no result: Calb biofilm kill)
O=C(COC(=O)c1ccc(O)cc1)Nc1ncc(Cl)cc1Cl	none
CCn1c(CCNC(=O)c2ccc(Cl)cc2)n[nH]c1=S	none (no result: Calb biofilm kill)
C=CCc1cccc2cc(C(=O)Nc3ccc(S(=O)(=O)Nc4nnc(CC)s4)cc3)c(=O)oc12	none
CCn1c(SCC(=O)Nc2ccccc2OC)nc(O)cc1=O	none
CCOC(=O)CSc1nc2cc(C(=O)N3CCC(C(N)=O)CC3)ccc2c(=O)n1C1CCCCC1	none
